For experiment [1], the target named is T1, Retinoic acid receptor gamma (Homo sapiens) (UniProt P13631).
T1 sequence (whole entry): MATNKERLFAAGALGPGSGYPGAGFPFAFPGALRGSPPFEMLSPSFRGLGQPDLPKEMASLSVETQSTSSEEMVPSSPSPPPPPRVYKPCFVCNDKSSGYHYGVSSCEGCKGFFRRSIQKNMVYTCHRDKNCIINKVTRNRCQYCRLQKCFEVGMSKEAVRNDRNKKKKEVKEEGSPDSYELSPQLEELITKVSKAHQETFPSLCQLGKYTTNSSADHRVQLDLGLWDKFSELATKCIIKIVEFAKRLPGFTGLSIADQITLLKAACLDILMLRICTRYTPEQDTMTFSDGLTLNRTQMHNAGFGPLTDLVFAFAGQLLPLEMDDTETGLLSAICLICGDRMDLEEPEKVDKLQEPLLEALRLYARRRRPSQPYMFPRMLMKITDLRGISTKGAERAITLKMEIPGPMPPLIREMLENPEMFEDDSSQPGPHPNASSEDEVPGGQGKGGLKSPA
As to the kind of experiment: (§1) Transcriptional activation of Retinoic Acid Receptor gamma (RAR gamma). In kind it is functional. The procedure, abridged:
(§2)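 Receptor and reporter vectors were lipofected into COS-1 cells. After 4 h the medium was changed to DMEM/10% FBS for 20 h. Cells were reseeded at 3 × 10⁴/well and compounds added 6 h later, in log dilutions from 3.0 × 10^-6 to 1.0 × 10^-10 M in duplicate. Supernatant PLAP activity was read after 48 h. EC30 (30% of maximal response) was normalized to ATRA.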

Experiment [2] concerns the target T2, Retinoic acid receptor alpha (Homo sapiens) (UniProt P10276).
T2 sequence (whole entry): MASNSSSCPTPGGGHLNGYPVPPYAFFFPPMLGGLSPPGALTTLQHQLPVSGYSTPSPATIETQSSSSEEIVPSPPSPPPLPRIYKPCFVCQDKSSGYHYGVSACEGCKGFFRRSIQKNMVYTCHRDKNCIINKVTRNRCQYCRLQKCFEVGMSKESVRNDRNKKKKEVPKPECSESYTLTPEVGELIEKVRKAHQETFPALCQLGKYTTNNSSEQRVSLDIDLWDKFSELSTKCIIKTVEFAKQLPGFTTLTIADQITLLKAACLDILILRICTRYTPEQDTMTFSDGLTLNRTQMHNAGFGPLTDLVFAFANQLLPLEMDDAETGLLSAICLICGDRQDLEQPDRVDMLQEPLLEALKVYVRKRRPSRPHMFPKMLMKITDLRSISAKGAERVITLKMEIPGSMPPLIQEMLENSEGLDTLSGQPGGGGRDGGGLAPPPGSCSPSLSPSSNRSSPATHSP
As to the kind of experiment: Transcriptional activation of Retinoic Acid Receptor alpha (RAR alpha). In kind it is functional. The procedure, abridged: as §2

In experiment [3] the target is T2, Retinoic acid receptor alpha (Homo sapiens). Particulars: HL-60.
Experiment [4] concerns the target T3, Retinoic acid receptor beta (Homo sapiens, UniProt P10826).
T3 sequence (P10826 whole entry): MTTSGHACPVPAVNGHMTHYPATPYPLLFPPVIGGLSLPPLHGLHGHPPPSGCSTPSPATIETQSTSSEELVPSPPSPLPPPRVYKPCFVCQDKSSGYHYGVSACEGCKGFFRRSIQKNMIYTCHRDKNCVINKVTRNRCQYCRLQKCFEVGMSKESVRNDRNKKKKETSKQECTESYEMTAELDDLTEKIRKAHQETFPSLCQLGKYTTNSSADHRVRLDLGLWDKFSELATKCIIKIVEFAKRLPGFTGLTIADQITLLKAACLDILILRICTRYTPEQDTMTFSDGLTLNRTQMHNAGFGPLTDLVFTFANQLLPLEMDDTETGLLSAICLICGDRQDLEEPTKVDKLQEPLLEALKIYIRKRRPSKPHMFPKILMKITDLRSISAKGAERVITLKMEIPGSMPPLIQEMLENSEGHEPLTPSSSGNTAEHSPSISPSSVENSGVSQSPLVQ
Nature of the experiment: Binding affinity for Retinoic Acid Receptor beta (RAR beta). In short, it runs like this: (§3)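 Competitive binding to each RAR isoform using [³H]ATRA as radioligand. IC50 for each receptor was divided by the ATRA IC50 on the same receptor to give relative IC50 (mean ± SEM). Values were labelled not detectable when relative IC50 > 1000.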

For experiment [5], the target named is T4, Retinoic acid receptor beta (Homo sapiens) (UniProt P10826).
T4 sequence (whole entry): T3 sequence (P10826 whole entry)
Nature of the experiment: Transcriptional activation of Retinoic Acid Receptor beta (RAR beta). Type of experiment: functional. The procedure, abridged:
as §2

In experiment [6] the target is T2, Retinoic acid receptor alpha (Homo sapiens). Particulars: COS-1.
Experiment [7] concerns the target T4, Retinoic acid receptor beta (Homo sapiens). Nature of the experiment: Transcriptional activation in COS-1 cells expressing Retinoic Acid Receptor beta (RAR beta). Type of experiment: functional, cell-based. The procedure, abridged: as §2
For experiment [8], the target named is T1, Retinoic acid receptor gamma (Homo sapiens). As to the kind of experiment: Transcriptional activation in COS-1 cells expressing Retinoic Acid Receptor gamma (RAR gamma). In kind it is functional, cell-based. In short, it runs like this: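 Receptor and reporter vectors were lipofected into COS-1 cells for 4 h, then cultured 20 h in DMEM/10% FBS. Cells were reseeded at 3 × 10⁴ per well. After 6 h, compound was added in log dilutions from 1.0 × 10^-10 to 3.0 × 10^-6 M in duplicate. Supernatant PLAP activity was read after 48 h. EC30 was normalised to ATRA EC30 (mean ± SEM).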

The target of experiment [9] is T5, Retinoic acid receptor alpha (Homo sapiens, UniProt P10276).
T5 sequence (P10276 whole entry): T2 sequence (whole entry)
As to the kind of experiment: (§4) Binding affinity for Retinoic Acid Receptor alpha (RAR alpha).

Experiment [10] deals with T6, Retinoic acid receptor gamma (Homo sapiens, UniProt P13631).
T6 sequence (P13631 whole entry): T1 sequence (whole entry)
Nature of the experiment: Binding affinity for Retinoic acid receptor gamma. The procedure, abridged: as §3

Experiment [11] deals with T6, Retinoic acid receptor gamma. As to the kind of experiment: Binding affinity for Retinoic Acid Receptor gamma (RAR gamma). In short, it runs like this:
(§5)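 Competitive binding to individual RAR isoforms with [3H]ATRA as radioligand. IC50 for each receptor divided by the ATRA IC50 and reported as relative IC50 (mean ± SEM). nd means relative IC50 > 1000.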

In experiment [12] the target is T5, Retinoic acid receptor alpha. Described as §4. In short, it runs like this:
as §5
The source holds these as a separate data set.

For experiment [13], the target named is T1, Retinoic acid receptor gamma (Homo sapiens). Described as §1. The procedure, abridged:
as §2

The target of experiment [14] is T2, Retinoic acid receptor alpha (Homo sapiens). As to the kind of experiment: Induction of HL-60 cell differentiation at Retinoic Acid Receptor alpha (RAR alpha). In kind it is functional, cell-based. The procedure, abridged: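 HL60 cells (1 × 10⁵ in 1 mL RPMI1640) were exposed to compounds for 5 days, in log dilutions from 1.0 × 10^-5 to 1.0 × 10^-12 M in duplicate. Differentiation was read as cell-surface CD11b expression by FACS. Values are averages of at least two experiments.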

Experiment [15] deals with T5, Retinoic acid receptor alpha. As to the kind of experiment: Binding affinity for Retinoic Acid Receptor alpha (RAR alpha). The procedure, abridged:
as §5

For experiment [16], the target named is T2, Retinoic acid receptor alpha (Homo sapiens). As to the kind of experiment: Transcriptional activation in COS-1 cells expressing Retinoic Acid Receptor alpha (RAR alpha). In kind it is functional, cell-based. In short, it runs like this:
as §2

What is called EC30 is the concentration at which the effect reaches the 30% level. Read a low EC30 as greater potency. One may read the IC50 as the concentration that gives 50% inhibition. Lower therefore signals inhibition by little substance.

Regarding `CC1(C)CCC(C)(C)c2nc(-c3cc(-c4ccc(C(=O)O)cc4)[nH]n3)cnc21`, the EC30 was determined as 3.9 nM in [1], 1.7 nM in experiment [2] and 0.85 nM in experiment [5]. This compound had an ED30 in experiment [3] of 2.1 nM. The compound also came in with an IC50 in experiment [4] of 290 nM.

Turning to `CC1(C)CCC(C)(C)c2cc(-c3ccc(-c4ccc(C(=O)O)cc4)[nH]3)ccc21`, the EC30 in experiment [6] stood at 0.34 nM; in [7], 3.9 nM; in experiment [8], 3.5 nM. The same compound registered an ED30 in [3] of 0.54 nM. The IC50 in [9] turned out to be 0.45 nM; in [4], 100 nM; in experiment [10], 21 nM.

Take `CC1(C)CCC(C)(C)c2nc(-c3ccc(-c4ccc(C(=O)O)cc4)o3)cnc21`: the EC30 in [1] was 1.5 nM; in [2] it was 1.8 nM; in experiment [5] it was 0.38 nM. For the same compound, the ED30 in [3] is 2.1 nM. Moreover, the IC50 amounted to 4.6 nM in experiment [11], 32 nM in [12] and 39 nM in [4].

On to `CC1(C)CCC(C)(C)c2cc(C(=O)Nc3ccc(C(=O)O)cc3)ccc21`, for which the EC30 in experiment [7] is 12 nM; in experiment [8], 33 nM.

With `CC1(C)CCC(C)(C)c2nc(-c3cc(-c4ccc(C(=O)O)cc4)co3)cnc21`, the EC30 in experiment [1] worked out at 0.76 nM; in experiment [2] it was 0.35 nM; in experiment [5], 0.18 nM. The same compound showed an ED30 in experiment [3] of 0.21 nM. The IC50 in [11] worked out at 27 nM; in experiment [12], 19 nM; in experiment [4], 2.5 nM.

Turning to `CC1(C)CCC(C)(C)c2nc(-c3cc(-c4ccc(C(=O)O)cc4)c[nH]3)cnc21`, the EC30 in experiment [1] is 1.6 nM; in [2], 11 nM; in [5] it was 4.5 nM. Besides, the ED30 in experiment [3] worked out at 140 nM. The IC50 in experiment [11] is 150 nM.

As for `CC1(C)CCC(C)(C)c2nc(-c3c[nH]c(-c4ccc(C(=O)O)cc4)n3)cnc21`, the EC30 in experiment [13] stood at 39 nM; in experiment [2] it was 80 nM; in [5], 40 nM. Also, in experiment [14], the ED30 turned out to be 20 nM.

For `CC1(C)CCC(C)(C)c2nc(C(=O)Nc3ccc(C(=O)O)cc3)cnc21`, the values for the EC30 in [1], in experiment [2] and in experiment [5] were 1.6 nM, 0.15 nM and 0.4 nM, respectively. Further, in experiment [3], the ED30 is 0.87 nM. The results for the IC50 in [4] and in experiment [15] were 140 nM and 40 nM, respectively.

Consider `CC1(C)CCC(C)(C)c2nc(-c3csc(-c4ccc(C(=O)O)cc4)n3)cnc21`, for which the concentration for an effect of 30% (EC30) in experiment [1] is 0.34 nM; in experiment [2], 5.2 nM; in experiment [5], 0.39 nM. In addition, in experiment [3], the ED30 amounted to 11 nM. The IC50 in [11] worked out at 3.6 nM; in experiment [12], 83 nM; in [4] it was 21 nM.

With `CC1(C)CCC(C)(C)c2nc(-c3ccc(-c4ccc(C(=O)O)cc4)[nH]3)cnc21`, the values for the EC30 in experiment [7], in experiment [8] and in experiment [16] were 2.5 nM, 20 nM and 0.32 nM, respectively. This compound displayed an ED30 in experiment [3] of 0.11 nM. In addition, the figures for the IC50 in [12], in experiment [4] and in experiment [10] were 2.2 nM, 230 nM and 310 nM, respectively.

Consider `CC1(C)CCC(C)(C)c2cc(NC(=O)c3ccc(C(=O)O)cc3)ccc21`, for which the EC30 in experiment [7] is 48 nM; in experiment [8] it was 150 nM.

Take `Cn1c(-c2ccc(C(=O)O)cc2)ccc1-c1cnc2c(n1)C(C)(C)CCC2(C)C`: the EC30 in experiment [13] is 120 nM; in [2], 38 nM; in [5], 14 nM. In experiment [14], the ED30 was 240 nM.

For the compound `CC1(C)CCC(C)(C)c2nc(-c3cc(-c4ccc(C(=O)O)cc4)cs3)cnc21`, the figures for the EC30 in experiment [1], in experiment [2] and in experiment [5] were 0.72 nM, 0.87 nM and 0.5 nM, respectively. Also, the ED30 in experiment [3] is 9.5 nM. The IC50 in experiment [11] came to 2 nM; in experiment [12], 2.4 nM; in [4], 4.5 nM.

In the case of `CC1(C)CCC(C)(C)c2nc(-c3ccc(-c4ccc(C(=O)O)cc4)s3)cnc21`, the EC30 in [1] came out at 2.1 nM; in [2], 15 nM; in experiment [5] it was 0.73 nM. Moreover, the ED30 in experiment [3] was 40 nM. For the same compound, the IC50 was found to be 17 nM in experiment [11], 130 nM in experiment [12] and 36 nM in [4].
